Measured values as given in ChEMBL document CHEMBL4428118, “Optimization of pyrimidinol antioxidants as mitochondrial protective agents: ATP production and metabolic stability” (Bioorg Med Chem, 2016).
Calls of active or inactive are those of the source. The rule behind the calls is not given here.

What was measured:
[1] = system: GM15850; test: Antioxidant activity in FRDA patient derived lymphocyte GM15850 assessed as inhibition of DEM-induced lipid peroxidation at 0.1 to 1 uM pre-incubated for 16 hrs followed by DEM addition for 120 mins by C11-BODIPY581/591 probe based flow cytometry relative to control; type: functional, cell-based; details: Homo sapiens
Outline: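 Cells seeded at 5 × 10^5 cells/mL in RPMI-1640 with 15% fetal calf serum and 2 mM glutamine. Compounds added 16 h at 37 °C, 5% CO2. Then 1 μM C11-BODIPY581/591 in phenol red-free medium, 30 min in the dark. 5 mM DEM for 120 min, PBS wash, FL1-H read (488 nm excitation). 10,000 events. Green median fluorescence reported as % of DEM-treated control, n = 3.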

[2] = system: GM15850; test: Antioxidant activity in FRDA patient derived lymphocyte GM15850 assessed as suppression of DEM-induced intracellular ROS levels at 100 nM pre-incubated for 16 hrs followed by DEM addition for 80 mins by DCFH-DA probe based flow cytometry; type: functional, cell-based; details: Homo sapiens
Outline: (§1)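 Cells (5 × 10^5) pretreated with compound 16 h at 37 °C, then 5 mM DEM for 80 min. Washed, then 10 μM DCFH-DA in PBS with 20 mM glucose for 25 min at 37 °C in the dark. DCF read on FL1-H, 10,000 events. Median fluorescence given as % of DEM-treated control. Duplicates, three independent runs.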

[3] = system: GM15850; test: Inhibition of DEM-induced collapse of mitochondrial membrane potential in FRDA patient derived lymphocyte GM15850 assessed as intact mitochondrial membrane potential at 100 nM pre-incubated for 16 hrs followed by DEM addition for 120 mins by TMRM dye based flow cytometry (reference value: 91.3 %); type: functional, Homo sapiens; set-up: scale not given: the % may be the effect or the level left
Outline: (§2)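 Cells (5 × 10^5) pretreated with or without compound for 16 h, then 5 mM DEM for 120 min. Stained with 250 nM TMRM in PBS with 20 mM glucose, 15 min at 37 °C in the dark. FL2-H read, 10,000 events, % cells with high TMRM uptake (intact potential). FCCP as uncoupler control. Means ± SEM of independent experiments run in duplicate.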

[4] = system: GM15850; test: Inhibition of DEM-induced collapse of mitochondrial membrane potential in FRDA patient derived lymphocyte GM15850 assessed as intact mitochondrial membrane potential at 1000 nM pre-incubated for 16 hrs followed by DEM addition for 120 mins by TMRM dye based flow cytometry (reference value: 91.3 %); type: functional, Homo sapiens; set-up: scale not given: the % may be the effect or the level left; outline: as §2
[5] = system: GM15850; test: Inhibition of DEM-induced collapse of mitochondrial membrane potential in FRDA patient derived lymphocyte GM15850 assessed as intact mitochondrial membrane potential at 2500 nM pre-incubated for 16 hrs followed by DEM addition for 120 mins by TMRM dye based flow cytometry (reference value: 91.3 %); type: functional, Homo sapiens; set-up: scale not given: the % may be the effect or the level left; outline: as §2
[6] = system: GM15850; test: Inhibition of DEM-induced collapse of mitochondrial membrane potential in FRDA patient derived lymphocyte GM15850 assessed as intact mitochondrial membrane potential pre-incubated for 16 hrs followed by DEM addition for 120 mins by TMRM dye based flow cytometry; type: functional, cell-based; details: Homo sapiens; outline: as §2
[7] = system: GM15850; test: Effect on mitochondrial membrane potential in FRDA patient derived lymphocyte GM15850 incubated for 16 hrs by TMRM dye based flow cytometry; type: cell-based; details: human, gm15850, 16 h
[8] = system: GM15850; test: Increase in total intracellular ATP levels in FRDA patient derived lymphocyte GM15850 grown in galactose medium at 1 uM after 48 hrs by luciferin-luciferase reaction based bioluminescence assay relative to control; type: functional, Homo sapiens
Outline: (§3)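 Cells at 2 × 10^5 cells/mL in glucose-free RPMI with 25 mM galactose, 10% dialyzed FBS and 2 mM glutamine. Compound exposure 48 h at 37 °C, 5% CO2. Total ATP read by luciferin-luciferase bioluminescence. Expressed as % of untreated control, mean of at least three independent runs; Student's t-test, p ≤ 0.05 versus vehicle.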

[9] = system: GM15850; test: Increase in total intracellular ATP levels in FRDA patient derived lymphocyte GM15850 grown in galactose medium at 5 uM after 48 hrs by luciferin-luciferase reaction based bioluminescence assay relative to control; type: functional, Homo sapiens; outline: as §3
[10] = system: GM15850; test: Increase in total intracellular ATP levels in FRDA patient derived lymphocyte GM15850 grown in galactose medium at 20 uM after 48 hrs by luciferin-luciferase reaction based bioluminescence assay relative to control; type: functional, Homo sapiens; outline: as §3
[11] = system: GM15850; test: Cytoprotective activity against DEM induced oxidative stress in FRDA patient derived lymphocyte GM15850 assessed as cell viability at 0.5 uM pre-incubated for 16 hrs followed by DEM addition for 6 hrs by calcein AM/EthD-1 staining based flow cytometry; type: functional; details: Homo sapiens
Outline: (§4)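 Seeding 5 × 10^5 cells/mL, compound for 16 h at 37 °C, then 5 mM DEM for 6 h. Cells washed, resuspended in PBS with 25 mM galactose. Stained with 0.1 μM calcein AM and 0.1 μM EthD-1, 15 min at 37 °C in the dark. FL1-H/FL2-H read, 10,000 events. Viability relative to DMSO vehicle control.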

[12] = system: GM15850; test: Cytoprotective activity against DEM induced oxidative stress in FRDA patient derived lymphocyte GM15850 assessed as cell viability at 0.1 uM pre-incubated for 16 hrs followed by DEM addition for 6 hrs by calcein AM/EthD-1 staining based flow cytometry; type: functional; details: Homo sapiens; outline: as §4
[13] = Stability in bovine liver microsomes assessed as drug recovery at 25 uM after 30 mins in presence of beta-NADPH by HPLC analysis; type: ADME, Bos taurus, Microsome; details: cattle, read-out: Drug recovery
Outline: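 Freshly prepared bovine liver microsomes at 1 mg/mL protein in 50 mM phosphate buffer pH 7.4 with 5 mM MgCl2. Compound at 25 μM final, reaction started with 1 mM β-NADPH, 30 min at 37 °C, stopped with propanol. Control was deactivated microsomes without NADPH. Reversed-phase HPLC with fluorene internal standard. Reported as % remaining versus control, quadruplicate.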

[14] = system: GM15850; test: Increase in total intracellular ATP levels in FRDA patient derived lymphocyte GM15850 grown in galactose medium after 48 hrs by luciferin-luciferase reaction based bioluminescence assay; type: functional, cell-based; details: Homo sapiens; outline: as §3
[15] = system: GM15850; test: Antioxidant activity in FRDA patient derived lymphocyte GM15850 assessed as suppression of DEM-induced intracellular ROS levels at 2.5 uM pre-incubated for 16 hrs followed by DEM addition for 80 mins by DCFH-DA probe based flow cytometry; type: functional, cell-based; details: Homo sapiens; outline: as §1
[16] = system: GM15850; test: Antioxidant activity in FRDA patient derived lymphocyte GM15850 assessed as suppression of DEM-induced intracellular ROS levels pre-incubated for 16 hrs followed by DEM addition for 80 mins by DCFH-DA probe based flow cytometry; type: functional, cell-based; details: Homo sapiens; outline: as §1

| remaining at 0.5 h, 25 µM [13] [%] | Activity [14] | Structure (SMILES) | Activity [1] | Activity [2] | Activity [3] [%] | Activity [4] [%] | Activity [5] [%] | Activity [6] | Activity [7] | Activity [8] [%] | Activity [9] [%] | Activity [10] [%] | Activity [11] | Activity [12] | Activity [15] | Activity [16] |
| --- | --- | --- | --- | --- | --- | --- | --- | --- | --- | --- | --- | --- | --- | --- | --- | --- |
| 54 | – | CCCCCCCCCCCCCCCCc1nc(N2CCC2)nc(OCC)c1O | Active | Active | 88.9 | 87.6 | 88 | Dose-dependent effect | Non-Toxic | 100 | 108 | 96 | Active | inactive | – | – |
| 62 | Dose-dependent effect | CCCCCCCCCCCCCCCOc1nc(N2CCC2)nc(C)c1O | Active | Active | 88.9 | 82.7 | 77.2 | Dose-dependent effect | Non-Toxic | 96 | 68 | 11 | Active | inactive | – | – |
| 72 | – | CCCCCCCCCCCCCCCCc1nc(N2CCCCC2)nc(OC2CCC2)c1O | inactive | inactive | 7.8 | 32.4 | 62.3 | Dose-dependent effect | Non-Toxic | 99 | 106 | 100 | inactive | inactive | Active | Dose-dependent effect |
| 58 | – | CCCCCCCCCCCCCCCCc1nc(N2CCC2)nc(OC)c1O | Active | Active | 90.5 | 88.8 | 86.8 | Dose-dependent effect | Non-Toxic | 102 | 109 | 74 | Active | inactive | – | – |
| 57 | – | CCCCCCCCCCCCCCCCc1nc(N2CCC2)nc(C)c1O | Active | Active | 91.1 | 86.5 | 83.3 | Dose-dependent effect | Non-Toxic | 109 | 98 | 60 | Active | inactive | – | – |
| 72 | – | CCCCCCCCCCCCCCCCc1nc(N2CCCC2)nc(OC2CCC2)c1O | inactive | inactive | 42.5 | 52.3 | 70.4 | Dose-dependent effect | Non-Toxic | 98 | 107 | 102 | inactive | inactive | Active | Dose-dependent effect |
| 46 | – | CCCCCCCCCCCCCCCCc1nc(N(C)C)nc(OC)c1O | Active | Active | 92 | 88.3 | 85.8 | Dose-dependent effect | Non-Toxic | 115 | 107 | 88 | – | inactive | – | – |
| 76 | – | CCCCCCCCCCCCCCCCc1nc(N2CCC2)nc(OC(C)C)c1O | Active | Active | 91.5 | 90.4 | 87.5 | Dose-dependent effect | Non-Toxic | 106 | 109 | 95 | Active | inactive | – | – |
| 65 | – | CCCCCCCCCCCCCCCCc1nc(N2CCC2)nc(OC2CCC2)c1O | inactive | inactive | 55 | 66.6 | 83.4 | Dose-dependent effect | Non-Toxic | 98 | 112 | 103 | inactive | inactive | Active | Dose-dependent effect |
